Experimental data taken from ChEMBL document CHEMBL1268852, “Quercetin prevents unloading-derived disused muscle atrophy by attenuating the induction of ubiquitin ligases in tail-suspension mice” (J Nat Prod, 2010).
Calls of active or inactive are those of the source. The rule behind the calls is not given here.

Tests used:
Assay type in all cases: functional, organism-based
Mus musculus [1] = experiment: Reduction of gastrocnemius muscle weight loss in C57BL/6 mouse tail suspension model at 2.5 pmol administered in gastrocnemius muscle qd for 10 days relative to whole body weight
Mus musculus [2] = experiment: […] of lipid peroxidation in gastrocnemius muscle of C57BL/6 mouse tail suspension model assessed as decrease of thiobarbituric acid-reactive substance level at 2.5 pmol administered in gastrocnemius muscle qd for 10 days by RT-PCR analysis
Outline: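 Male C57BL/6 mice, 7 weeks old. Compound in 0.9% saline with 0.1% propylene glycol, 2.5 pmol/leg (50 µL) injected into one gastrocnemius and vehicle into the other, given every 24 h. Tail suspension began 24 h after the first dose and lasted 10 days; ground mice served as controls. Muscle taken 6 h after the day-10 dose. TBARS measured by fluorescence ([…]) against a tetraethoxypropane standard; n=4, two-way ANOVA.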

Mus musculus [3] = experiment: Reduction of atrogin-1 mRNA expression in gastrocnemius muscle of C57BL/6 mouse tail suspension model at 2.5 pmol administered in gastrocnemius muscle qd for 10 days by RT-PCR analysis
Outline: (§1)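 Male C57BL/6 mice, 7 weeks old, injected intramuscularly in one gastrocnemius with 2.5 pmol/leg in saline/0.1% propylene glycol every 24 h; vehicle went into the contralateral leg. Tail suspension lasted 10 days and ground mice served as controls. Gastrocnemius taken 6 h after the last dose. mRNA measured by real-time PCR and given as % of the vehicle-ground level; mean ± SE, n=4.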

Mus musculus [4] = experiment: Reduction of MuRF-1 mRNA expression in gastrocnemius muscle of C57BL/6 mouse tail suspension model at 2.5 pmol administered in gastrocnemius muscle qd for 10 days by RT-PCR analysis; outline: as §1

Which results are given for CC(=O)N[C@@H](CS)C(=O)O?
Activity (Mus musculus [1]): Active; Activity (Mus musculus [2]): Active

How did the Activity (Mus musculus [1]) turn out when O=c1c(O)c(-c2ccc(O)c(O)c2)oc2cc(O)cc(O)c12 was run?
Its Activity is “Active”.

What about the Activity (Mus musculus [3]) of the same molecule?
The Activity was “Active”.

And the Activity (Mus musculus [4])?
The Activity was “Active”.

What about the Activity (Mus musculus [2]) of the same molecule?
The Activity was “Active”.

Which Activity (Mus musculus [3]) does the source give for O=c1cc(-c2ccccc2)oc2ccccc12 here?
Its Activity is “inactive”.

And the Activity (Mus musculus [4])?
Its Activity is “inactive”.

And the Activity (Mus musculus [2])?
The Activity was “inactive”.
